# High-throughput results deposited in PubChem BioAssay by several laboratories.
# Compounds with a hit are over-represented: about 5.3% of the library has one in this group of screens.
# CSC inhib – cancer stem cell viability inhibitors, primary screen, luminescence; inhibition, % at 7.5 µM; AID 2717, 2010; 300,000 tested, 1.1% active; cancer stem cell-like cells viability; in the data active = inhibition above about 75%; tested in HMLE shEcad cells
# Mdm2 MdmX PPI – inhibitors of human Mdm2-MdmX association, primary screen, cell-based, luminescence, split luciferase, SaOS-2, uHTS; Protein Mdm4 (Homo sapiens) + E3 ubiquitin-protein ligase Mdm2 (Homo sapiens), …; SaOS-2 split-luciferase Mdm2/MdmX complementation; inhibition, % at 8 µM; 330,000 tested, 3% active; AID 485346, 2010;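 active = inhibition of at least 50% at 8 µM in the primary screen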
# Target sequence (O15151 whole entry, looked up): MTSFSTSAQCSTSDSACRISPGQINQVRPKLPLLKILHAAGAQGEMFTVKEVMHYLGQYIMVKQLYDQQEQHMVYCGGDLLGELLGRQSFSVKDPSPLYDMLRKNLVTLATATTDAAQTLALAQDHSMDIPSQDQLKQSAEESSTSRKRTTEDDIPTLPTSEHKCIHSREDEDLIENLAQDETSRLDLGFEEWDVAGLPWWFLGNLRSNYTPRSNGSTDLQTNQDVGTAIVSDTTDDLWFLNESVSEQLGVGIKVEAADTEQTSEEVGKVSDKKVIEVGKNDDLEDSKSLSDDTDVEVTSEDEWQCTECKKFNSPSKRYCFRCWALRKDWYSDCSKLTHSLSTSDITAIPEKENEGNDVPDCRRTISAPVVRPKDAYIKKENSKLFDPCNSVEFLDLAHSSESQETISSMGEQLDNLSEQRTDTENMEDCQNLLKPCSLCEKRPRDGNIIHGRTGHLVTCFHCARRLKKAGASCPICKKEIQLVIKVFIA
# Target sequence (Q00987 whole entry, looked up): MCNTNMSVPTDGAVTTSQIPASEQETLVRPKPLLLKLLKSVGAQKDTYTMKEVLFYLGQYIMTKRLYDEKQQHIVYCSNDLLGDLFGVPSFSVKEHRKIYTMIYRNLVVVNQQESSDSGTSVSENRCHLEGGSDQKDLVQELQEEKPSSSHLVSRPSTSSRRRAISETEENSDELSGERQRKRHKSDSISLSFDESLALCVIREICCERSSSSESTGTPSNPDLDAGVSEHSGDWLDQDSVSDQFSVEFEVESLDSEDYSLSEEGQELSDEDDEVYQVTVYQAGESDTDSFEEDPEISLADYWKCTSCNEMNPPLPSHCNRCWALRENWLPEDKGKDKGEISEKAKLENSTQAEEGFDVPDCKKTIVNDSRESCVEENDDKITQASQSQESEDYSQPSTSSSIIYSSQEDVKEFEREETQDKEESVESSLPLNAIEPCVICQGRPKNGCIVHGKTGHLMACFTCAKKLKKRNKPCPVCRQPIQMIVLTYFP
# Calb FLC – C. albicans growth inhibition with fluconazole, primary screen, CaCi-2 strain, Alamar Blue fluorescence. C. albicans CaCi-2 (fluconazole-resistant clinical isolate) + fluconazole, 48 h. growth inhibition, % (concentration not given with the values). 300,000 tested, 0.57% active. AID 1979, 2009;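 active = growth inhibition above about 58% in most replicates, limit read from the data, passing the limit was not always enough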;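 note: all wells also contain fluconazole at 8 µg/ml as a sub-toxic cotreatment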
# T cruzi repl – inhibitors of intracellular T. cruzi growth, primary screen, luminescence, NIH3T3 host cells; T. cruzi beta-gal in NIH3T3, 90 h; inhibition, % (no concentration beside the values); 300,000 tested, 1.4% active;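 active = mean inhibition across valid replicates above about 55%, limit read from the data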;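 note: signal also drops with host cell toxicity which is not excluded here; higher percent means less beta-gal luminescence so fewer parasites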
#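 Material: NIH/3T3 host cells with β-galactosidase reporter T. cruzi; Input: 5,000 host fibroblasts per well; Medium: DMEM, 2% fetal bovine serum; Compound: 50 nL DMSO compound solution per well; Schedule: 3 h host attachment, then at least 90 h co-culture; Detection: luminescent β-galactosidase signal after 60 min lysis.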
# Beta apoptosis – inhibitors of cytokine-induced beta cell apoptosis, primary screen, luminescence | AID 435005, 2010 | INS-1E cytokine-induced death, ATP luminescence, 48 h; percent of positive-control rescue, neutral wells zero | protection from apoptosis, % (concentration not given with the values) | 300,000 tested, 0.8% active;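 active = Every replicate reaches about 75%, or at least half do and their mean reaches it too, limit read from the data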;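 note: higher means more ATP so stronger rescue from cytokine killing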
# NALP3 yeast inh – NALP3 inflammasome inhibitors in reconstituted yeast, primary screen, luminescence, uHTS | Yeast reconstituted NLRP3/ASC/caspase-1, beta-gal luminescence, 24 h | inhibition, % at 10 µM | 330,000 tested, 0.39% active | AID 2825, 2010;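 active = inhibition of 50% or more; inactive = inhibition below 50%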
# Mdm2-MdmX conf – Mdm2-MdmX complex disruptors, retested hits, confirmation, luminescence, single concentration; 10,000 tested, 55% active; shares compounds with Mdm2 MdmX PPI; AID 489028, 2010; Mdm2-MdmX binding, luminescent assay; inhibition, % at 8 µM; in the data active = inhibition above about 40%
# FLuc counter – full-length luciferase signal inhibition, confirmation, counter-screen for Mdm2/MdmX interaction inhibitor project, cell-based, single concentration, SaOS-2; shares compounds with Mdm2 MdmX PPI; SaOS-2 full-length luciferase counterscreen, luminescence; inhibition, % at 8 µM; 6,200 tested, 77% active;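 active = mean inhibition at 8 µM reaching about 37%, which flags the compound as non-specific, limit read from the data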;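 note: p53-null SaOS-2 cells with luciferase driven by a doxycycline-inducible promoter; compound on cells about two nights before reading with doxycycline added after day one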
# A number is an active result; – = inactive; · = no result shown.
SMILES,CSC inhib,Mdm2 MdmX PPI,Calb FLC,T cruzi repl,Beta apoptosis,NALP3 yeast inh,Mdm2-MdmX conf,others
Cc1cccn2c(CN3CCSCC3)c(C(=O)N3CCOCC3)nc12,–,–,–,–,–,–,·,
Cc1ccc(N=Cc2c(O)n(-c3ccc4c(c3)OCO4)c(=O)c3ccccc23)cc1,–,69.2,–,–,–,–,42.4,FLuc counter=36.3
CCNC(=O)C(=O)N/N=C/c1cc([N+](=O)[O-])ccc1O,·,–,–,–,–,–,·,
Cc1cc(C(=O)CCl)c(C)n1-c1c(C)n(C)n(-c2ccccc2)c1=O,–,51.3,–,–,–,–,–,
Cc1ccc(OCCn2c(CCNC(=O)C(C)C)nc3ccccc32)cc1,–,–,–,–,–,–,·,
COc1cccc(/C=N/NC(=O)CSCC(=O)Nc2ccccc2)c1O,·,51.8,–,–,–,–,49.3,FLuc counter=51.4
O=C(C/C=N\OCc1ccc(Cl)cc1Cl)Nc1ccccc1,–,–,–,–,–,–,·,
COc1cc(/C(C)=N/NC(=O)c2nnn(-c3nonc3N)c2-c2cccs2)ccc1O,–,69,–,–,–,–,–,
CCOc1ccc(S(=O)(=O)Nc2ccc(C(=O)N3CCC3)cc2)cc1,–,–,–,–,–,–,·,
Cc1ccc(-c2cc(C(F)F)n3ncc(C(=O)N4CCCc5ccccc54)c3n2)cc1,–,–,–,–,–,–,·,
O=C(N/N=C/c1ccc(Cl)cc1)c1cc2c(s1)-c1ccccc1CC2,–,65.2,–,–,–,–,60.5,FLuc counter=47.0
CCN(CC)CCN(C(=O)/C=C/c1cccs1)c1nc2ccc(Cl)cc2s1,–,–,–,–,–,–,·,
COC(=O)[C@@]12CCCCN1[C@H](c1ccc(-c3cccc(Cl)c3)cc1)[C@@H]1C(=O)N(C)C(=O)[C@@H]12,·,77.8,·,·,–,–,–,
CC1=NN(c2ccc(C(=O)O)cc2)C(=O)/C1=C/c1ccc(-c2ccccc2F)o1,–,–,–,–,–,–,·,
O=C(CCl)NC(Cc1ccccc1)c1ccccc1 (centres undefined),–,74,–,–,–,–,51,FLuc counter=44
Cc1ccc(/C=N\NC(=O)COc2ccc(C)cc2[N+](=O)[O-])cc1,–,–,–,–,–,–,·,
COc1ccc(C2=Nn3c(nnc3-c3ccccc3OC)SC2)cc1OCC1CC1,·,74,·,·,–,–,66,FLuc counter=86
COc1ccc(OC)c(NC(=O)CSc2nc3ccccc3c(=O)n2CC2CCCO2)c1 (centres undefined),–,–,–,–,–,–,·,
CN1CCc2c(sc(NC(=O)c3ccc([N+](=O)[O-])o3)c2C(N)=O)C1,–,94.2,·,63.8,–,–,88.7,FLuc counter=55.2
CCN(CC)C(=O)[C@H]1C[C@H](CC(=O)NCc2ccco2)C(=O)N2CCc3c([nH]c4cc(-c5ccco5)ccc34)[C@]12C,·,–,·,·,·,·,·,
CCCSc1nsc(NC(=O)CC)n1,–,–,–,–,·,–,·,
CN(C)S(=O)(=O)c1cccc(NC(=O)c2n[nH]c(=O)c3ccccc23)c1,–,–,–,–,–,–,·,
O=C(Nc1nc(-c2cc3ccccc3oc2=O)cs1)c1ccc(Br)o1,–,–,–,–,·,–,·,
CCn1cc([N+](=O)[O-])c(C(=O)N2N=C(c3ccc4ccccc4c3)CC2c2cc(Br)ccc2O)n1 (centres undefined),–,99,–,56,–,–,41,FLuc counter=39
COc1ccc(OC)c(C2C3=C(COC3=O)Nc3cc4c(cc32)OCO4)c1 (centres undefined),·,55,–,–,–,–,68,FLuc counter=125
SMILES,CSC inhib,Mdm2 MdmX PPI,Calb FLC,T cruzi repl,Beta apoptosis,NALP3 yeast inh,Mdm2-MdmX conf,others
Cn1c(N)c(C(=O)COC(=O)c2cc(S(=O)(=O)N3CCOCC3)ccc2F)c(=O)n(C)c1=O,–,82,·,·,–,–,–,
CC[C@]12c3[nH]c4ccccc4c3CCN1C(=O)C(CC(=O)NC/C=C(\C)CCC=C(C)C)C[C@@H]2C(=O)N1CCN(C(=O)c2ccco2)CC1 (some centres undefined),–,54,·,·,–,–,–,
O=C(N/N=C/c1ccc(O)cc1)Nc1cccc2nsnc12,–,71,–,62,–,–,66,FLuc counter=62
NS(=O)(=O)c1ccc(CNC(=O)CCS(=O)(=O)Cc2ccccc2)cc1,–,–,–,–,–,–,·,
COc1ccc(NC(=O)C2Cc3ccccc3CN2C(=O)c2ccccc2)cn1 (centres undefined),–,–,–,–,–,–,·,
COc1ccc(S(=O)(=O)N2CCC(NC(=O)OCc3c(Cl)cccc3Cl)CC2)cc1,–,–,–,–,–,–,·,
Nc1c(S(=O)(=O)c2cc(Cl)ccc2Cl)c2nc3ccccc3nc2n1CCN1CCOCC1,–,–,–,–,–,–,·,
C[n+]1cccc(O)c1SCc1ccccc1,–,–,–,–,–,–,·,
N=c1ccn(CC(=O)c2ccc(-c3ccccc3)cc2)cc1,–,66,–,58,134,–,69,FLuc counter=41
CC(C)OCCCNC(=O)c1c(N)n(/N=C/c2ccccn2)c2nc3ccccc3nc12,–,64,–,–,–,–,52,FLuc counter=63
Cc1ccc(CNCc2cc3c(C(C)(C)C)nn(-c4ccccc4)c3[nH]c2=O)cc1,–,50,–,–,–,–,–,
Cc1[nH]c2ccccc2c1CCN(Cc1cccnc1)C(=S)Nc1ccc(F)cc1,–,–,–,–,–,–,·,
C/C(=N\O)c1ccc(Cl)cc1Cl,–,–,–,–,–,–,·,
O=C(O)c1cccc2c3c([nH]c12)CCCC3,–,–,–,–,–,–,·,
CCc1ccc([C@@H]2CC=C(C(=O)O)[C@H](c3ccc(C)cc3)N2S(=O)(=O)c2ccc(C)cc2)cc1,·,–,·,·,·,–,·,
COc1ccccc1NS(=O)(=O)c1cc(NC(C)=O)ccc1N1CCCCC1,–,–,–,–,–,–,·,
FC(F)(F)Oc1ccc(NC(=S)Nc2ccc(OC(F)(F)F)cc2)cc1,–,79.4,–,–,·,–,–,
Brc1ccc(-c2cn3c(n2)CCc2ccc4cccnc4c2-3)cc1,–,–,–,–,–,–,·,
CCN1CCN(Cc2ccc(NC(=O)c3ccc(C)c(NC(=O)c4ccnnc4)c3)cc2C(F)(F)F)CC1,–,–,–,–,–,–,·,
